From PubChem
Rows were chosen to be rich in hits. Some 1.3% of all compounds tested hit in one or more screens of this group.
TAG inh = inhibitors of triacylglycerol accumulation; actives 0.66% (n = 230,000); inhibition, % at 12.5 µM; H9c2 cells, Nile Red lipid (TAG) fluorescence; cells loaded with 200 µM oleic acid; AID 651582;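 active means pattern-corrected inhibition of lipid staining of at least 50% with the nuclear-stain viability signal not falling by more than 50%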;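 further: 0% = DMSO wells and 100% = triacsin C control wells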
MT1-MMP act inh = blocks activation of human MT1-MMP; actives 0.061% (n = 360,000); GFP/RFP ratio change, % at 20 µM; AID 651647; P50281; HT1080 RFP-PRO-GFP cells, GFP/RFP ratio fluorescence, overnight; percent of plate control window, DMSO zero;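 active means GFP/RFP ratio change of at least 30% with cell ATP level not reduced by more than half and red fluorescence within 50% of control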
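Test system: HT1080 cells expressing an RFP-PRO-GFP fluorescent reporter construct / Compound dosing: single-point 20 µM compound, 1% DMSO / Schedule: cells overnight before dosing, compound overnight, 37 °C, 5% CO2 / Evaluation: GFP/RFP fluorescence ratio / Control set: DMSO and RFP-L50D-GFP cell wells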
Efflux pump inh = blocks antifungal efflux pumps in multiplex yeast assay; S. cerevisiae Candida pump triplex, Nile Red efflux; inhibition, % at 10 µM; actives 0.44% (n = 330,000);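 active means plate passing quality check with inhibition over a set limit, or well fluorescence over plate mean plus 4 SD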;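 further: Nile Red retained in pooled yeast measured as flow cytometry median fluorescence; 0% = buffer negative control and 100% = Enniatin B positive control; higher means more Nile Red kept so more efflux inhibition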
HGIII-sPLA2 inh = Blocks human group III sPLA2 activity. inhibition, % at 12.2 µM. QFRET BODIPY PC-A2 liposome hydrolysis, fluorescence. Q9NZ20. actives 0.56% (n = 370,000);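 active means inhibition above mean plus 3 SD of compounds lying within the high and low control bounds, cut at about 19% in these data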;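 further: 0% = median of test compound wells and 100% = no enzyme DMSO wells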
Target sequence (Q9NZ20 whole entry, looked up): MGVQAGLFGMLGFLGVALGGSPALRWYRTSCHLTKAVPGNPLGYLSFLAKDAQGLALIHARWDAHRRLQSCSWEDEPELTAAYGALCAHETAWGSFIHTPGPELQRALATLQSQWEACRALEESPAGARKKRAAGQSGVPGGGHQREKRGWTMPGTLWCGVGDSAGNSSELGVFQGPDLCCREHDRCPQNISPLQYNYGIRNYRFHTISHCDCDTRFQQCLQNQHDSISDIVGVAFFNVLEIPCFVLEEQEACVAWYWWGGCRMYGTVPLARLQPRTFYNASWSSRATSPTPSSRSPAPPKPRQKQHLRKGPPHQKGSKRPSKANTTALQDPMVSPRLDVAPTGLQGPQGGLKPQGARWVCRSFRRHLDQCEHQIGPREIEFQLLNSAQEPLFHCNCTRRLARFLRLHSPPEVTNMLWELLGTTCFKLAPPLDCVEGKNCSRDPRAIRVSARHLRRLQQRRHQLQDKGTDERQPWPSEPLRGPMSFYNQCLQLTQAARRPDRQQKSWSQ
Active calls of the source: *; · = no result given; + = active, no number; ! = a repeat was not active.

SMILES | TAG inh | MT1-MMP act inh | Efflux pump inh | HGIII-sPLA2 inh
CN(C)CCCN1c2ccccc2Sc2ccc(Cl)cc21 | 50*! | -11 | 0 | -18
Cn1ncc2c(O/N=C(\N)c3ccc(C(C)(C)C)cc3)ncnc21 | 86* | -34 | 0 | ·
CC(C(=O)NC1(C#N)CCCCC1)N(C)CC(=O)Nc1ccc(Cl)c(Cl)c1 (configuration not stated) | -18 | 4 | 0 | -16
O=C(OCc1ccccc1)c1ccc(NCc2cc(O)ccc2O)cc1 | 109 | -30 | · | 26*
Cc1ccc(NC(=O)CC2(CC(=O)O)CCCC2)c(C)c1 | · | -1 | 0 | -2
CCn1cc([N+](=O)[O-])c(C(=O)N2N=C(c3ccc4ccccc4c3)CC2c2cc(Br)ccc2O)n1 (configuration not stated) | 56* | -77 | 0 | ·
COc1ccc(-n2c(COc3ccc(C)cc3)n[nH]c2=S)cc1 | · | -2 | 0 | 15
O=S1(=O)NC(CC2=CCCCC2)C2CCCCC2O1 (configuration not stated) | -17 | 2 | 0 | -4
CCCCn1c(N)c(N(CC(C)C)C(=O)c2ccc(S(=O)(=O)N3CCCCCC3)cc2)c(=O)[nH]c1=O | 27 | 0 | 0 | 4
Oc1ccccc1C=NN1CCN(Cc2ccccc2)CC1 | · | · | · | -5
COc1ccc(N2C(=O)c3n[nH]c(C)c3C2c2ccccc2)cc1 (configuration not stated) | · | · | · | 0
COc1ccccc1NC(=S)N=Nc1c(O)[nH]c2ccc(Br)cc12 | 50* | 16 | 0 | 1
O=C(CCl)N=c1sccn1Cc1cccc2ccccc12 | 62* | -24 | · | 4
CC(/C=C/c1ccc(Cl)o1)=C\C(=O)O | 0 | 0 | 0 | -2
Cc1cccc(NC(=O)CSc2nc3ccc(N4C(=O)c5ccccc5C4=O)cc3s2)c1C | · | 7 | -4 | 3
CCC(C)(C)c1ccc(Oc2ccc(N)cc2)cc1 | 69* | -30 | · | 6
Cc1c(C(=O)Nc2nc(-c3ccccn3)cs2)oc2ccccc12 | 4 | -4 | 1 | ·
COc1ccc(-c2cc(C(F)F)n3ncc(C(=O)n4ccnc4C)c3n2)cc1 | · | 3 | 0 | 25*
Clc1nc(-c2ccccn2)nc2scc(-c3ccccc3)c12 | · | -6 | 0 | 21*
CC(C)(C)OC(=O)NCCc1nnc(SCc2ccccc2)o1 | -11 | 3 | 0 | 0
CCN(CC)c1ccc(/C=C/c2nc3ccccc3s2)cc1 | · | · | 1.0* | ·
Cc1cc(C)c2nc(SCC(=O)N3CC(=O)Nc4ccccc43)c(C#N)cc2c1 | 54* | -70 | 0 | 0
O=C(COC(=O)c1ccccc1O)Nc1ccc(N2CCOCC2)cc1 | 12 | 2 | 0 | 3
Cc1ccc(NC(=O)CN2C(=O)c3ccccc3S2(=O)=O)c(C)c1 | · | 0 | 0 | 10
Cc1cc(C)cc(C(=O)N2CC(=O)Nc3ccccc32)c1 | 55* | 14 | 0 | 10
CN1CCN(C(c2ccc(Br)cc2)c2cc(Cl)c3cccnc3c2O)CC1 (configuration not stated) | · | -12 | 0 | 20*
C#CCOCCOCCOCCNc1nc(N2CCN(C(=O)CCCCCCCCCCNC(=O)[C@H](CCCCN)n3cc(C)nn3)CC2)nc(N2CCN(C(=O)CCCCCCCCCCNC(=O)[C@@H]([C@H](C)CC)n3cc(CCCCCN)nn3)CC2)n1 | 75* | 4 | 0 | ·
CCCCc1ccc(/C=C2\C(=O)c3ccccc3C(O)=C2C(=O)OCC)cc1 | · | · | 1.1* | ·
CCOC(=O)NN=C1c2ccccc2-c2ccccc21 | 0 | 2 | 0 | 11
COc1ccc(CCNc2c3ccccc3nc3ccccc23)cc1OC | 55* | -5 | 0 | -6
